Published values collected from several papers.
Lines come from different studies, so protocols differ.
Target: Serine/threonine-protein kinase BRSK2 (BRSK2, Homo sapiens, UniProt Q8IWQ3)
One construct used (Q8IWQ3 1-736): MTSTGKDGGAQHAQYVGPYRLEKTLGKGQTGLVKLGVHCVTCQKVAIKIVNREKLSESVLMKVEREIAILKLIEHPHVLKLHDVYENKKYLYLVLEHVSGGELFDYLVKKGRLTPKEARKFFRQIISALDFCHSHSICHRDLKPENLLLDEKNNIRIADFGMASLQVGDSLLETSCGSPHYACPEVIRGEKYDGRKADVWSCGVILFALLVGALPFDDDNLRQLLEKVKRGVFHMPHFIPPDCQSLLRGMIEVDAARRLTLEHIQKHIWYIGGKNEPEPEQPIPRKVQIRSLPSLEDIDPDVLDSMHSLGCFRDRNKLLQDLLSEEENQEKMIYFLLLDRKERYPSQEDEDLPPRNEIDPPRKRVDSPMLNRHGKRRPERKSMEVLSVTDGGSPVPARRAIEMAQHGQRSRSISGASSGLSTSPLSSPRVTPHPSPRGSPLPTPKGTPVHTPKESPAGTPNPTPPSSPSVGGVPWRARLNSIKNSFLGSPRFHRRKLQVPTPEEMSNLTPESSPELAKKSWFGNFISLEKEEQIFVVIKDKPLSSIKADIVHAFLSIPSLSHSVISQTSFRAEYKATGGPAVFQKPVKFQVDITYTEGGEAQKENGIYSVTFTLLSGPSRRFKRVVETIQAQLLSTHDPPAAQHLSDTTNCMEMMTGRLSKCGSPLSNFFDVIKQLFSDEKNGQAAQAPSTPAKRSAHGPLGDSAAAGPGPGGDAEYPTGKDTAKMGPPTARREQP

| SMILES | test | setting | remaining binding |
| --- | --- | --- | --- |
| C[C@H](c1ccnc(Nc2nc3ccc(-c4cc(N(C)C)ncn4)cc3[nH]2)c1)N1CCN(C(=O)CC(F)(F)F)CC1 | cell-free assay, competition with immobilised ligand | 0.1 µM | 100% |
| COc1cnc(Nc2cccc(S(N)(=O)=O)c2)nc1N1CCN(c2ccccc2)C(=O)C1 | binding, competition with immobilised ligand | 1 µM | 100% |
| COc1cc(-c2cn(C3CCc4ccccc4N(CC(F)(F)F)C3=O)nn2)ccc1-n1ccc(C)n1 (stereo not drawn) | cell-free assay, competition with immobilised ligand | 1 µM | 97% |
| Cc1cnc(Nc2ccc(C(=O)N3CCC(N4CCCC4)CC3)cc2)nc1-c1cc2ccccc2s1 | binding, competition with immobilised ligand | 1 µM | 42% |
| COc1ccc2cc(OCC3(C(=O)O)CN(C(=O)c4ccc(F)cc4)C3)ccc2c1 | cell-free assay, competition with immobilised ligand | 1 µM | 100% |
| C[C@@H]1CCN(c2nccc(-c3cnn4ncccc34)n2)C1 | binding | 1 µM | 91% |
| CN(C)c1ncnc(-c2ccc3nc(Nc4cc(CN5CCN(C(=O)CC(F)(F)F)CC5)ccn4)[nH]c3c2)c1Cl | cell-free assay, competition with immobilised ligand | 1 µM | 100% |
| CCN1CCN(Cc2ccc(C(=O)Nc3ccc(C)c(Oc4ccc5c(c4)CC(=O)N5)c3)cc2C(F)(F)F)CC1 | binding, competition with immobilised ligand | 1 µM | 100% |
| CN(C)c1ncc(F)c(-c2cnn3ncccc23)n1 | binding | 1 µM | 100% |
| CNC(=O)[C@@H]1CC[C@@H](n2c(-c3ccc4cnccc4c3)nc3ccc(C(=O)NCc4cccc(C(N)=O)c4)cc32)C1 | binding, competition with immobilised ligand | 1 µM | 93% |
| O=C(c1ccc(Nc2ncc(Cl)c(-c3cc4ccccc4s3)n2)cc1)N1CCC(N2CCCC2)CC1 | binding, competition with immobilised ligand | 1 µM | 53% |
| O=C(NCC1CCOCC1)c1n[nH]cc1NC(=O)c1c(F)cccc1F | binding, competition with immobilised ligand | 1 µM | 95% |
| COc1ccnn2ncc(-c3ccnc(N(C)C)n3)c12 | binding | 1 µM | 76% |
| Nc1ncc2c(n1)-c1c([nH]c3ccc(C#CC4CC4)cc13)CCCC2 | binding, competition with immobilised ligand | 1 µM | 93% |
| O=C(Nc1cnc(Oc2ccc(F)cc2)nc1)N1CCc2ncccc2[C@@H]1c1ccc(F)cc1 | cell-free assay, competition with immobilised ligand | 1 µM | 89% |
| c1cnn2ncc(-c3ccnc(N4CCC45COC5)n3)c2c1 | binding | 1 µM | 84% |
| C[C@H](c1ccc(F)cc1)N(Cc1cccc(C(=O)O)c1)C(=O)c1cnc2ccccc2c1 | cell-free assay, competition with immobilised ligand | 1 µM | 100% |
| CN(C)c1nccc(-c2cnc3ncccn23)n1 | binding | 1 µM | 100% |
| FC(F)(F)Oc1cccc(-c2cnc3ccc(-c4ccncc4)nn23)c1 | cell-free assay, competition with immobilised ligand | 5 µM | 80% |
| O=C(c1ccc(Nc2nccc(-c3cc4ccccc4s3)n2)cc1)N1CCC(N2CCCC2)CC1 | binding, competition with immobilised ligand | 1 µM | 91% |
| N[C@@H]1CCN(c2nccc(-c3cnn4ncccc34)n2)C1 | binding | 1 µM | 100% |
